What was measured:
MGC-803 [1] = assay: Cell cycle arrest in human MGC803 cells assessed as accumulation at G0/G1 phase at 0.25 umol/L after 12 hrs by propidium iodide staining-based flow cytometric analysis (reference value: 39.17%); format: functional
[2] = Cytotoxicity against human EC109 cells assessed as growth inhibition after 72 hrs by MTT assay; format: functional, cell-based; conditions: ECa-109, 72 h
Summary of the method: (§1)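 Exponentially growing cells were seeded at 5×10^3 per well and held 24 h at 37 °C. Medium was then replaced with fresh medium containing a range of concentrations, and cells were exposed for 72 h. MTT (5 mg/mL) was added for 4 h at 37 °C, formazan was dissolved in DMSO and A570 was read. Triplicate wells per concentration, three experiments. IC50 was taken from dose–response curves of inhibition ratio.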

MGC-803 [3] = assay: Induction of apoptosis in human MGC803 cells assessed as early apoptotic cells at 0.25 umol/L after 12 hrs by annexin-V-FITC/propidium iodide staining-based flow cytometric analysis (reference value: 3.7%); format: functional
Summary of the method: (§2)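 MGC-803 cells were plated at 5.0×10^4 cells/mL, held 12 h at 37 °C, then given complete medium (blank) or compound at 0, 0.25, 0.5 or 1.0 µmol/L for 12 h. Quadrants: live (annexin−/PI−), early apoptotic (annexin+/PI−), late apoptotic (annexin+/PI+), damaged (annexin−/PI+).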

MGC-803 [4] = assay: Cell cycle arrest in human MGC803 cells assessed as accumulation at S phase at 0.25 umol/L after 24 hrs by propidium iodide staining-based flow cytometric analysis (reference value: 39.56%); format: functional
MGC-803 [5] = assay: Cell cycle arrest in human MGC803 cells assessed as accumulation at G2/M phase after 12 to 24 hrs by propidium iodide staining-based flow cytometric analysis; format: functional
MGC-803 [6] = assay: Cell cycle arrest in human MGC803 cells assessed as accumulation at S phase at 1 umol/L after 12 hrs by propidium iodide staining-based flow cytometric analysis (reference value: 41.43%); format: functional
MGC-803 [7] = assay: Cell cycle arrest in human MGC803 cells assessed as accumulation at S phase at 1 umol/L after 24 hrs by propidium iodide staining-based flow cytometric analysis (reference value: 39.56%); format: functional
MGC-803 [8] = assay: Induction of apoptosis in human MGC803 cells assessed as damaged cells at 0.25 umol/L after 12 hrs by annexin-V-FITC/propidium iodide staining-based flow cytometric analysis (reference value: 1.9%); format: functional; summary of the method: as §2
PC-3 = assay: Cytotoxicity against human PC3 cells assessed as growth inhibition after 72 hrs by MTT assay; format: functional, cell-based; conditions: PC-3, 72 h; summary of the method: as §1
MGC-803 [9] = assay: Cell cycle arrest in human MGC803 cells assessed as accumulation at G0/G1 phase at 0.5 umol/L after 24 hrs by propidium iodide staining-based flow cytometric analysis (reference value: 43.68%); format: functional
MGC-803 [10] = assay: Induction of apoptosis in human MGC803 cells assessed as early apoptotic cells at 1 umol/L after 12 hrs by annexin-V-FITC/propidium iodide staining-based flow cytometric analysis (reference value: 3.7%); format: functional; summary of the method: as §2
MGC-803 [11] = assay: Induction of apoptosis in human MGC803 cells assessed as early apoptotic cells at 0.5 umol/L after 12 hrs by annexin-V-FITC/propidium iodide staining-based flow cytometric analysis (reference value: 3.7%); format: functional; summary of the method: as §2
MGC-803 [12] = assay: Cell cycle arrest in human MGC803 cells assessed as accumulation at G0/G1 phase at 0.5 umol/L after 12 hrs by propidium iodide staining-based flow cytometric analysis (reference value: 39.17%); format: functional
MGC-803 [13] = assay: Cell cycle arrest in human MGC803 cells assessed as accumulation at S phase at 0.25 umol/L after 12 hrs by propidium iodide staining-based flow cytometric analysis (reference value: 41.43%); format: functional
MGC-803 [14] = assay: Cell cycle arrest in human MGC803 cells assessed as accumulation at S phase at 0.5 umol/L after 12 hrs by propidium iodide staining-based flow cytometric analysis (reference value: 41.43%); format: functional
MGC-803 [15] = assay: Induction of apoptosis in human MGC803 cells assessed as late apoptotic cells at 0.5 umol/L after 12 hrs by annexin-V-FITC/propidium iodide staining-based flow cytometric analysis (reference value: 5.5%); format: functional; summary of the method: as §2
MCF7 = assay: Cytotoxicity against human MCF7 cells assessed as growth inhibition after 72 hrs by MTT assay; format: functional, cell-based; conditions: MCF7, 72 h; summary of the method: as §1
MGC-803 [16] = assay: Cell cycle arrest in human MGC803 cells assessed as accumulation at G0/G1 phase at 1 umol/L after 12 hrs by propidium iodide staining-based flow cytometric analysis (reference value: 39.17%); format: functional
MGC-803 [17] = assay: Induction of apoptosis in human MGC803 cells assessed as damaged cells at 0.5 umol/L after 12 hrs by annexin-V-FITC/propidium iodide staining-based flow cytometric analysis (reference value: 1.9%); format: functional; summary of the method: as §2
MGC-803 [18] = assay: Cell cycle arrest in human MGC803 cells assessed as accumulation at G0/G1 phase at 1 umol/L after 24 hrs by propidium iodide staining-based flow cytometric analysis (reference value: 43.68%); format: functional
MGC-803 [19] = assay: Cell cycle arrest in human MGC803 cells assessed as accumulation at G0/G1 phase at 0.25 umol/L after 24 hrs by propidium iodide staining-based flow cytometric analysis (reference value: 43.68%); format: functional
MGC-803 [20] = assay: Induction of apoptosis in human MGC803 cells assessed as live cells at 0.5 umol/L after 12 hrs by annexin-V-FITC/propidium iodide staining-based flow cytometric analysis (reference value: 88.9%); format: functional; summary of the method: as §2
MGC-803 [21] = assay: Induction of apoptosis in human MGC803 cells assessed as live cells at 0.25 umol/L after 12 hrs by annexin-V-FITC/propidium iodide staining-based flow cytometric analysis (reference value: 88.9%); format: functional; summary of the method: as §2
MGC-803 [22] = assay: Induction of apoptosis in human MGC803 cells assessed as live cells at 1 umol/L after 12 hrs by annexin-V-FITC/propidium iodide staining-based flow cytometric analysis (reference value: 88.9%); format: functional; summary of the method: as §2
MGC-803 [23] = assay: Induction of apoptosis in human MGC803 cells after 12 hrs by annexin-V-FITC/propidium iodide staining-based flow cytometric analysis; format: functional, cell-based; summary of the method: as §2
MGC-803 [24] = assay: Induction of apoptosis in human MGC803 cells assessed as late apoptotic cells at 1 umol/L after 12 hrs by annexin-V-FITC/propidium iodide staining-based flow cytometric analysis (reference value: 5.5%); format: functional; summary of the method: as §2
MGC-803 [25] = assay: Ratio of 5-fluorouracil IC50 to compound IC50 for growth inhibition of human MGC803 cells; format: functional
Summary of the method: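 The IC50 ratio uses MGC-803 values from the 72 h MTT assay: cells seeded at 5×10^3 per well, compound exposure 72 h, MTT 4 h at 37 °C, A570 read after DMSO solubilization. Triplicate wells, three experiments. IC50 values were taken from dose–response curves, with 5-fluorouracil as the reference.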

MGC-803 [26] = assay: Cytotoxicity against human MGC803 cells assessed as growth inhibition after 72 hrs by MTT assay; format: functional, cell-based; conditions: MGC-803, 72 h; summary of the method: as §1
MGC-803 [27] = assay: Cell cycle arrest in human MGC803 cells assessed as accumulation at G2/M phase at 0.25 to 1 umol/L by propidium iodide staining-based flow cytometric analysis; format: functional; conditions: TDE = time-dependent effect
MGC-803 [28] = assay: Cell cycle arrest in human MGC803 cells assessed as accumulation at S phase at 0.5 umol/L after 24 hrs by propidium iodide staining-based flow cytometric analysis (reference value: 39.56%); format: functional
MGC-803 [29] = assay: Cell cycle arrest in human MGC803 cells assessed as accumulation at G2/M phase at 0.25 umol/L after 24 hrs by propidium iodide staining-based flow cytometric analysis (reference value: 15.12%); format: functional
MGC-803 [30] = assay: Cell cycle arrest in human MGC803 cells assessed as accumulation at G2/M phase at 1 umol/L after 24 hrs by propidium iodide staining-based flow cytometric analysis (reference value: 15.12%); format: functional
MGC-803 [31] = assay: Cell cycle arrest in human MGC803 cells assessed as accumulation at G2/M phase at 0.5 umol/L after 12 hrs by propidium iodide staining-based flow cytometric analysis (reference value: 17.59%); format: functional
MGC-803 [32] = assay: Induction of apoptosis in human MGC803 cells assessed as late apoptotic cells at 0.25 umol/L after 12 hrs by annexin-V-FITC/propidium iodide staining-based flow cytometric analysis (reference value: 5.5%); format: functional; summary of the method: as §2
MGC-803 [33] = assay: Cell cycle arrest in human MGC803 cells assessed as accumulation at G2/M phase at 1 umol/L after 12 hrs by propidium iodide staining-based flow cytometric analysis (reference value: 17.59%); format: functional
MGC-803 [34] = assay: Induction of apoptosis in human MGC803 cells assessed as damaged cells at 1 umol/L after 12 hrs by annexin-V-FITC/propidium iodide staining-based flow cytometric analysis (reference value: 1.9%); format: functional; summary of the method: as §2
MGC-803 [35] = assay: Cell cycle arrest in human MGC803 cells assessed as accumulation at G2/M phase at 0.5 umol/L after 24 hrs by propidium iodide staining-based flow cytometric analysis (reference value: 15.12%); format: functional
MGC-803 [36] = assay: Cell cycle arrest in human MGC803 cells assessed as accumulation at G2/M phase at 0.25 umol/L after 12 hrs by propidium iodide staining-based flow cytometric analysis (reference value: 17.59%); format: functional

Work on `CC(C)(C)OC(=O)N1CCN(C(=S)SCc2cn(Cc3ccccc3Cl)nn2)CC1` yielded an Activity (MGC-803 [1]) of 38.7%, an IC50 [2] of 11.9 µM and an Activity (MGC-803 [3]) of 7.7%. The Activity (MGC-803 [4]) was 34.35%, the Activity (MGC-803 [5]) was “Dose-dependent effect” and the Activity (MGC-803 [6]) was 30.36%. It also gave an Activity (MGC-803 [7]) of 10.67%, an Activity (MGC-803 [8]) of 1.9% and an IC50 (PC-3) of 12.5 µM. It also gave an Activity (MGC-803 [9]) of 9.13%, an Activity (MGC-803 [10]) of 35.1% and an Activity (MGC-803 [11]) of 14.6%. The Activity (MGC-803 [12]) was 30.04%, the Activity (MGC-803 [13]) was 39.06% and the Activity (MGC-803 [14]) was 36.01%. It also gave an Activity (MGC-803 [15]) of 8.4%, an IC50 (MCF7) of 6.09 µM and an Activity (MGC-803 [16]) of 11.95%. For the same compound, the Activity (MGC-803 [17]) was 2.9%, the Activity (MGC-803 [18]) was 1.62% and the Activity (MGC-803 [19]) was 27.21%. The Activity (MGC-803 [20]) was 74.1%, the Activity (MGC-803 [21]) was 84.8% and the Activity (MGC-803 [22]) was 54.6%. The Activity (MGC-803 [23]) was “Dose-dependent effect”, the Activity (MGC-803 [24]) was 8.1% and the “Ratio IC50” value (MGC-803 [25]) was 14. For the same compound, the IC50 (MGC-803 [26]) was 0.49 µM, the Activity (MGC-803 [27]) was “tde” and the Activity (MGC-803 [28]) was 14.81%. It also gave an Activity (MGC-803 [29]) of 38.75%, an Activity (MGC-803 [30]) of 80.05% and an Activity (MGC-803 [31]) of 34.29%. For the same compound, the Activity (MGC-803 [32]) was 5.5%, the Activity (MGC-803 [33]) was 64.1% and the Activity (MGC-803 [34]) was 2.3%. For the same compound, the Activity (MGC-803 [35]) was 68.1% and the Activity (MGC-803 [36]) was 22.2%.

Reference: ChEMBL document CHEMBL2331191, “Design and synthesis of novel 1,2,3-triazole-dithiocarbamate hybrids as potential anticancer agents” (Eur J Med Chem, 2013)
